Data: ChEMBL document CHEMBL3352181, “Novel phenyl and pyridyl substituted derivatives of isoindolines: Synthesis, antitumor activity and DNA binding features” (Eur J Med Chem, 2014)
Calls of active or inactive are those of the source. The calls are words filed in the database; no cut-off is given here.

How the values were obtained:
HepG2 [1] = assay: Induction of cell cycle arrest on human HepG2 cells assessed as accumulation at G1 phase at 50 uM after 48 hrs by propidium iodide staining based flow cytometry (reference value: 55.0 +/- 4.8%); format: functional
HepG2 [2] = assay: Induction of cell cycle arrest on human HepG2 cells assessed as accumulation at G2/M phase at 50 uM after 24 hrs by propidium iodide staining based flow cytometry (reference value: 31.7 +/- 1.9%); format: functional
HepG2 [3] = assay: Induction of cell cycle arrest on human HepG2 cells assessed as accumulation at S phase at 50 uM after 48 hrs by propidium iodide staining based flow cytometry (reference value: 0 +/- 0%); format: functional
Outline: (§1)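 HepG2 or SW620 cells were seeded at 25000 per well. After 24 h they were treated, then harvested 24 or 48 h later. Attached cells were trypsinized, pooled with floating cells, PBS-washed and fixed in 70% ethanol. Cells were stained with PI 1 µg/mL plus RNase A 0.2 µg/mL, and 10 000 events were acquired by flow cytometry. Phase percentages come from DNA histograms, in duplicate, with ANOVA at p < 0.05.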

HepG2 [4] = assay: Induction of cell cycle arrest on human HepG2 cells assessed as accumulation at subG1 phase at 50 uM after 48 hrs by propidium iodide staining based flow cytometry (reference value: 2.8 +/- 0.3%); format: functional; outline: as §1
HepG2 [5] = assay: Induction of cell cycle arrest on human HepG2 cells assessed as accumulation at subG1 phase at 20 uM after 24 hrs by propidium iodide staining based flow cytometry (reference value: 3.1 +/- 0.9%); format: functional; outline: as §1
[6] = target: T1, DNA topoisomerase 1 (Homo sapiens) (UniProt P11387); assay: Inhibition of human topoisomerase 1 assessed as topoisomerase poison activity by measuring generation of open circular DNA using supercoiled pUC19 DNA at 5 to 50 uM by agarose gel electrophoresis
T1 sequence (whole entry): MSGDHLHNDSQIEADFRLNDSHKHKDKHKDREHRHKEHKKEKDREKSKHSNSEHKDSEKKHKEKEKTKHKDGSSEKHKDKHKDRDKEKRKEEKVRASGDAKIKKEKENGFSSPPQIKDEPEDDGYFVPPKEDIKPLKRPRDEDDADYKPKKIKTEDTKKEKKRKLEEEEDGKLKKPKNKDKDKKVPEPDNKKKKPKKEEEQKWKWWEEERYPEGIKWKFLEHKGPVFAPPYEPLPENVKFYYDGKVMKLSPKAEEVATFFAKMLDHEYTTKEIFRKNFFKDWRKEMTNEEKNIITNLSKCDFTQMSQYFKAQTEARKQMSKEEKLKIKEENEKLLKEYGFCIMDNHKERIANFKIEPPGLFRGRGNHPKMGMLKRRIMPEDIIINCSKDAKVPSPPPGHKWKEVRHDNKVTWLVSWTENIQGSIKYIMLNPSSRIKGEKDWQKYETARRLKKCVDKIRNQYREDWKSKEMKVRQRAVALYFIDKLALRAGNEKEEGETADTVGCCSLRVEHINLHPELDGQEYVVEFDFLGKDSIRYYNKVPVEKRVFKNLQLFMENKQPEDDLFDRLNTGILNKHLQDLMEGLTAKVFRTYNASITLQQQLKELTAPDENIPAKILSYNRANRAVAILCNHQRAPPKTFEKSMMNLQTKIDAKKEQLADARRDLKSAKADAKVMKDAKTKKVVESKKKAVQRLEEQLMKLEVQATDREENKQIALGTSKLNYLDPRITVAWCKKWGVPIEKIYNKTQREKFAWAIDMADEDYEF
Outline: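 Supercoiled pUC19 plasmid was incubated with human topoisomerase I and graded compound concentrations. Reactions were stopped with SDS and proteinase K. DNA forms were resolved on 1% agarose in TBE (2 h, 120 V), post-stained with ethidium bromide and photographed under UV. Poisoning was read as appearance of nicked DNA, with camptothecin as the positive control.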

HepG2 [7] = assay: Induction of cell cycle arrest on human HepG2 cells assessed as accumulation at subG1 phase at 50 uM after 24 hrs by propidium iodide staining based flow cytometry (reference value: 3.1 +/- 0.9%); format: functional; outline: as §1
HepG2 [8] = assay: Induction of cell cycle arrest on human HepG2 cells assessed as accumulation at G1 phase at 20 uM after 24 hrs by propidium iodide staining based flow cytometry (reference value: 59.7 +/- 0.9%); format: functional
[9] = (§2) Antiproliferative activity against human SW620 cells assessed as inhibition of cell proliferation after 72 hrs by MTT assay; format: functional, cell-based, SW-620; conditions: Homo sapiens, SW-620, 72 h
Outline: (§3)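 Cells grown as monolayers in DMEM with 10% FBS, 2 mM L-glutamine, penicillin/streptomycin, 37 °C, 5% CO2. Seeded at 5000/well on day 0. Compounds added after 24 h as five serial dilutions (0,01 to 100 µM), DMSO ≤0.1%, then 72 h. MTT read-out converted to percentage growth. IC50 by linear regression; quadruplicates in three experiments.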

SW-620 = assay: as §2; format: functional, cell-based; outline: as §3
HepG2 [10] = assay: Induction of cell cycle arrest on human HepG2 cells assessed as accumulation at G2/M phase at 20 uM after 24 hrs by propidium iodide staining based flow cytometry (reference value: 31.7 +/- 1.9%); format: functional
MCF7 = assay: Antiproliferative activity against human MCF7 cells assessed as inhibition of cell proliferation after 72 hrs by MTT assay; format: functional, cell-based; outline: as §3
HepG2 [11] = assay: Induction of cell cycle arrest on human HepG2 cells assessed as accumulation at G2/M phase at 20 uM after 48 hrs by propidium iodide staining based flow cytometry (reference value: 45.0 +/- 4.8%); format: functional
HeLa = assay: Antiproliferative activity against human HeLa cells assessed as inhibition of cell proliferation after 72 hrs by MTT assay; format: functional, cell-based; outline: as §3
HepG2 [12] = assay: Induction of cell cycle arrest on human HepG2 cells assessed as accumulation at G2/M phase at 50 uM after 48 hrs by propidium iodide staining based flow cytometry (reference value: 45.0 +/- 4.8%); format: functional
HepG2 [13] = assay: Induction of cell cycle arrest on human HepG2 cells assessed as accumulation at S phase at 20 uM after 24 hrs by propidium iodide staining based flow cytometry (reference value: 8.6 +/- 2.8%); format: functional
HepG2 [14] = assay: Antiproliferative activity against human HepG2 cells assessed as inhibition of cell proliferation after 72 hrs by MTT assay; format: functional, cell-based; outline: as §3
HepG2 [15] = assay: Induction of apoptosis in human HepG2 cells assessed as induction of cytoplasmic shrinkage at 25 uM after 24 hrs by Annexin V-Fluos staining based fluorescent microscopy; format: functional, cell-based
Outline: (§4)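 Cells seeded on chamber slides at 4000 per well and treated 24 h (HepG2 at 25 or 50 µM; SW620 at 50 µM). Incubated 15 min with Annexin V-Fluos reagent plus propidium iodide, washed in PBS, and examined by fluorescence microscopy for morphology and labelling.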

HepG2 [16] = assay: Induction of cell cycle arrest on human HepG2 cells assessed as accumulation at G1 phase at 50 uM after 24 hrs by propidium iodide staining based flow cytometry (reference value: 59.7 +/- 0.9%); format: functional
Nucleic Acid = assay: Induction of DNA intercalation in supercoiled pUC19 DNA in presence of human topoisomerase 1 assessed as effect on topoisomerase 1-mediated DNA relaxation at 5 to 50 uM by agarose gel electrophoresis; format: nucleic-acid assay; conditions: Escherichia coli
Outline: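 Supercoiled pUC19 incubated with human topoisomerase I and graded compound concentrations. Stopped with SDS/proteinase K. DNA forms resolved on 1% agarose in TBE, 2 h at 120 V, stained post-run with ethidium bromide and viewed under UV. Camptothecin was the topo I poison control.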

HepG2 [17] = assay: Induction of cell cycle arrest on human HepG2 cells assessed as accumulation at G1 phase at 20 uM after 48 hrs by propidium iodide staining based flow cytometry (reference value: 55.0 +/- 4.8%); format: functional
HepG2 [18] = assay: Induction of cell cycle arrest on human HepG2 cells assessed as accumulation at S phase at 20 uM after 48 hrs by propidium iodide staining based flow cytometry (reference value: 0 +/- 0%); format: functional; outline: as §1
HepG2 [19] = assay: Induction of cell cycle arrest on human HepG2 cells assessed as accumulation at S phase at 50 uM after 24 hrs by propidium iodide staining based flow cytometry (reference value: 8.6 +/- 2.8%); format: functional; outline: as §1
HepG2 [20] = assay: Induction of apoptosis in human HepG2 cells assessed as apoptotic bodies at 25 uM after 24 hrs by Annexin V-Fluos staining based fluorescent microscopy; format: functional, cell-based; outline: as §4
BJ = assay: Antiproliferative activity against human BJ cells assessed as inhibition of cell proliferation after 72 hrs by MTT assay; format: cell-based; conditions: 72 h; outline: as §3
HepG2 [21] = assay: Induction of cell cycle arrest on human HepG2 cells assessed as accumulation at subG1 phase at 20 uM after 48 hrs by propidium iodide staining based flow cytometry (reference value: 2.8 +/- 0.3%); format: functional; outline: as §1

Work on O=[N+]([O-])c1ccc(/N=C2\c3ccccc3CN2c2ccc([N+](=O)[O-])cc2)cc1 yielded an Activity (HepG2 [1]) of 59.7%, an Activity (HepG2 [2]) of 17.4% and an Activity (HepG2 [3]) of 0.8%. For the same compound, the Activity (HepG2 [4]) was 4.3%, the Activity (HepG2 [5]) was 6.6% and the inhibition [6] was “inactive”. The Activity (HepG2 [7]) was 8.3%, the Activity (HepG2 [8]) was 58.8% and the IC50 [9] was 33.4 µM. The inhibition (SW-620) was “Dose-dependent effect”, the Activity (HepG2 [10]) was 15.6% and the inhibition (MCF7) was “Dose-dependent effect”. The IC50 (MCF7; Homo sapiens, MCF7, 72 h) was 8.14 µM, the Activity (HepG2 [11]) was 44.9% and the inhibition (HeLa) was “Dose-dependent effect”. It also gave an IC50 (HeLa; Homo sapiens, HeLa, 72 h) of 7.69 µM, an Activity (HepG2 [12]) of 39.4% and an Activity (HepG2 [13]) of 25.6%. The inhibition (HepG2 [14]) was “Dose-dependent effect”, the IC50 (HepG2 [14]; HepG2, 72 h) was 9.65 µM and the Activity (HepG2 [15]) was “Active”. For the same compound, the Activity (HepG2 [16]) was 55%, the Activity (Nucleic Acid) was “inactive” and the Activity (HepG2 [17]) was 53.7%. For the same compound, the Activity (HepG2 [18]) was 1.3%, the Activity (HepG2 [19]) was 27.6% and the Activity (HepG2 [20]) was “Active”. For the same compound, the IC50 (BJ; Homo sapiens, BJ) was 75.3 µM, the “inhibition (INH)” value (BJ; human, bj) was “Dose-dependent effect” and the Activity (HepG2 [21]) was 4.4%.
